Measured values reported in the RNAGym collection of RNA variant scans (doi:10.1126/science.aae0568).
This sample holds only a part of the variants without activity.

B1: tRNA (parent)
chain: GUUCCGUUGGCGUAAUGGUAACGCGUCUCCCUCCUAAGGAGAAGACUGCGGGUUCGAGUCCCGUACGGAACG

Variants of: B1
Experiment: yeast fitness relative to wild type (ratio to wild type); higher = fitter; tRNA-Arg(CCU), competitive growth, 37 C, YPD
Summary of the method: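 For this measurement, the tRNA-Arg(CCU) gene was varied by chemical synthesis at a 3% per-site mutation rate across 69 sites, and each variant was placed at the native genomic locus in Saccharomyces cerevisiae. The pooled strains went through a 24-hour competition in YPD at 37°C in six parallel replicates, with amplicons from start and end populations read by 100-nucleotide paired-end sequencing. Darwinian fitness relative to wild type followed from the change in each genotype's frequency. Genotypes needed ≥ 100 starting reads, and estimates < 0.5 were set to 0.5.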

| Variant | yeast fitness |
| --- | --- |
| A36C G52A | ≤ 0.5 |
| C34U C66A | ≤ 0.5 |
| U35C A43C | 0.927 |
| U35C A43G | 0.783 |
| U35C A43U | 0.971 |
| C34U G50A G56C | 0.662 |
| C34U C46G G58C C60U C66G | ≤ 0.5 |
| A36C A42U A43G G63C | 0.509 |
| U35A A45C | 0.576 |
| A36U A40C | 0.54 |
| A36U A40U | 0.591 |
| C34G U59A G68A | ≤ 0.5 |
| U35A A36U G39A | 0.567 |
| C34U A40G U54C A57G | ≤ 0.5 |
| U35G A43U C46G U53C A69C | ≤ 0.5 |
| U35G A45U | 0.589 |
| A36C A37U | ≤ 0.5 |
| A36C A37G | 0.611 |
| U35A C61G | ≤ 0.5 |
| A36U A42U C46U G56C C61G A65U G67A A70G | ≤ 0.5 |
| U35C C60G | 0.602 |
| U35G A43G | 0.725 |
| C34U A37G C46U C61A | 0.589 |
| C34U A37U G58C C62A | 0.736 |

| Variant | yeast fitness |
| --- | --- |
| C34U A43G | 0.789 |
| C34U C61G A65C C66G | ≤ 0.5 |
| C34U A40G A69U | 0.574 |
| A36G A37U C66A A69U | ≤ 0.5 |
| C34U A36U G52C A69U | ≤ 0.5 |
| A36G G48C C60A | ≤ 0.5 |
| A36C A40U C46A G68C | 0.584 |
| U35C G44A C46G G50C U53A C66A | ≤ 0.5 |
| A36G C61U A69C | 0.693 |
| A36C G38C G52A | ≤ 0.5 |
| A36C A69U | 0.63 |
| A36C G44U | ≤ 0.5 |
| C34U C66U G67A | ≤ 0.5 |
| U35C A42C G50A | ≤ 0.5 |
| C34U G44C U47G A65C C66G | ≤ 0.5 |
| C34U A37U C46A G51A | 0.567 |
| A36G C60G A70G | ≤ 0.5 |
| A36C A45C G48A | ≤ 0.5 |
| U35G G38C G63A | ≤ 0.5 |
| U35G C46U A65C G67C | ≤ 0.5 |
| A36G G48A C49U | 0.606 |
| A36G A57G | 0.985 |
| A36U A45C C49G | 0.704 |
| C34U C49U | 0.866 |

| Variant | yeast fitness |
| --- | --- |
| U35C G41C A65C | ≤ 0.5 |
| A36G A69G | 0.932 |
| A36G U53A | 0.754 |
| C34U G39C A45G | ≤ 0.5 |
| U35G U59A | 0.646 |
| A36C C55U C66A | ≤ 0.5 |
| A36U A37U | 0.587 |
| U35A C46G C49U | 0.527 |
| U35G G51A | 0.634 |
| A36C G48A | 0.594 |
| A36C C46U | 0.577 |
| A36C C46G | 0.543 |
| U35C A36G | 0.931 |
| U35G A40C C62G C66G | 0.539 |
| A36G G39C C49U U54G | 0.58 |
| A36C C49A U54C U64C | ≤ 0.5 |
| U35G G44A | 0.509 |
| A36C U53A | 0.643 |
| A36C A57U | 0.509 |
| C34U A40U C61G | ≤ 0.5 |
| C34U A36C A40C C55A C66U | 0.526 |
| A36C A45C C49U C55G C62A G68A | ≤ 0.5 |
| U35A A36C C66A | ≤ 0.5 |
| U35C A37C C55A C60G G63C | ≤ 0.5 |

| Variant | yeast fitness |
| --- | --- |
| U35C G39A U53A | 0.567 |
| C34G U64G | 0.518 |
| C34G U64A | 0.654 |
| C34U G39A G48C A65U | ≤ 0.5 |
| A36C G48C C62U | ≤ 0.5 |
| A36G C61G | 0.659 |
| A36C G41A U53C A65U | ≤ 0.5 |
| U35C A43C C55G A65U | ≤ 0.5 |
| A36C C60U C62U A65C | ≤ 0.5 |
| U35C A45G | 0.773 |
| A36G A37U U64C A65G | ≤ 0.5 |
| C34U C49U C61U | 0.512 |
| A36G C49U A69C | 0.836 |
| C34U A40C C62U | 0.507 |
| A36C G38C A45G | 0.585 |
| C34U G39C | 0.571 |
| U35C A37U C46G U54C C61A | ≤ 0.5 |
| C34U G56A | 0.798 |
| U35G A57C A70C | ≤ 0.5 |
| U35A A45C G56A | 0.636 |
| U35A G52A | 0.532 |
| A36C A42G C61A | ≤ 0.5 |
| U35G G63A | 0.7 |
| C34U G39C C66U | ≤ 0.5 |

| Variant | yeast fitness |
| --- | --- |
| U35G C62U | 0.7 |
| U35G C62G | 0.597 |
| A36C G50A | 0.608 |
| A36U A40U A45G G58C | 0.565 |
| C34U G38A G56A | 0.611 |
| A36G C61U U64C C66U | ≤ 0.5 |
| C34U G67A | 0.744 |
| A36C C61U | 0.581 |
| C34G U54G | ≤ 0.5 |
| C34U A40C A43G | 0.513 |
| C34U A37U G41A G50C | ≤ 0.5 |
| C34U G52C C55U G58A | ≤ 0.5 |
| U35C G58A C60U | ≤ 0.5 |
| U35G A37G C49U | ≤ 0.5 |
| U35A C46A C55A A69U | ≤ 0.5 |
| U35A G41A C55U | 0.539 |
| U35A A43G | 0.624 |
| U35A A42U A43U U59G | 0.541 |
| C34U C62U | 0.673 |
| C34U A36C U53C | ≤ 0.5 |
| U35C A42C U64A | ≤ 0.5 |
| A36U A42C C55G C61G | ≤ 0.5 |
| A36G G44A | 0.978 |
| C34U G58A A65U | 0.618 |

| Variant | yeast fitness |
| --- | --- |
| A36G C60A | 0.575 |
| C34U A36C A70C | 0.594 |
| U35A A40U C46G U53A | ≤ 0.5 |
| U35A C60G G63A | 0.503 |
| C34G U59G G68U | 0.576 |
| A36G C49U U64C G68C | ≤ 0.5 |
| U35A C60A A65U A70G | ≤ 0.5 |
| C34U G39C A69U | ≤ 0.5 |
| C34U C61A | 0.563 |
| A36U A43C U53C | ≤ 0.5 |
| C34U A36G C55A | ≤ 0.5 |
| C34U G41A | 0.606 |
| C34U A40C A42C G48A | ≤ 0.5 |
| A36G A45C C55G G58C | 0.689 |
| C34U C49G G52C C55U C62G | 0.75 |
| A36C U47A G56U | 0.617 |
| A36G A37U G56C | ≤ 0.5 |
| U35C G52C G67C | 0.533 |
| U35C A45G C62A | ≤ 0.5 |
| U35A A69U | 0.806 |
| A36G U59C C61A C62U | ≤ 0.5 |
| C34U G44C U47G | 0.659 |
| U35C A36U G38A C46A U54C | ≤ 0.5 |
| A36G G52A C66A A69U | ≤ 0.5 |

| Variant | yeast fitness |
| --- | --- |
| U35A A42C | 0.643 |
| C34U U59A | 0.762 |
| A36G C55A | 0.729 |
| C34U A40G C55G | ≤ 0.5 |
| A36G U64C | 0.78 |
| U35G A70C | 0.711 |
| U35A A57U C61U | ≤ 0.5 |
| U35C G63A | 0.614 |
| A36G U47A G67C | ≤ 0.5 |
| U35A A42C C46U C66U G67C | ≤ 0.5 |
| A36G U54A C60G | ≤ 0.5 |
| U35A C66G | 0.599 |
| U35A A40U A57U | 0.625 |
| A36G G58A C60U | ≤ 0.5 |
| A36U A40G U53A | 0.627 |
| A36G G48A G51C | ≤ 0.5 |
| A36G A43C | 0.819 |
| C34U A42C G56C | ≤ 0.5 |
| A36G U54A | 0.691 |
| C34U A36G A57G | ≤ 0.5 |
| C34U U54A | ≤ 0.5 |
| U35A U59C C62U C66U | 0.645 |
| U35G U64C A65U | ≤ 0.5 |
